Assay results reported in PMC12216437 (Scientific Reports, 2025).
≈ marks a conversion by molar mass, not a printed value. Non-standard residues stand in square brackets, D forms with d. Residues, ends and D or L forms follow the SMILES beside them. hArg = N=C(N)NCCCC[C@H](N)C(=O)O

Columns and labels:
E. coli ATCC 8739 [1] = test: Resistance development assay; type: cell-based; conditions: for fold increase in MIC: E. coli ATCC 8739, sub-MIC exposure; for MIC: Escherichia coli, ATCC8739
E. coli ATCC 8739 [2] = test: Thermal and trypsin sensitivity; type: cell-based; conditions: for MIC, 80 °C: E. coli ATCC 8739, peptide heated at 80 °C for 10 min, no trypsin; for MBC, Control / MIC, Control: E. coli ATCC 8739, untreated peptide
LPS-binding assay = conditions: BC displacement, peptide 0.5-32 μM
Summary of the method: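 BODIPY-TR cadaverine displacement: LPS (25 µg/mL) preincubated with BC dye (2.5 µg/mL) for 4 h at room temperature. Peptides, with melittin as positive control, prepared at 0.5–32 µM in Tris–HCl pH 7.4 and combined with LPS–BC mixture for 1 h at 37 °C. Fluorescence read at ex 590/em 645 nm; triplicates, independent experiments.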

E. coli ATCC 8739 [3] = test: Cytoplasmic membrane depolarization assay; type: cell-based; conditions: E. coli ATCC 8739, membrane depolarisation
Summary of the method: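 E. coli ATCC 8739 washed twice and resuspended to OD600 0.05 in 5 mM HEPES (pH 7.4) with 20 mM glucose and 100 mM KCl. Cells incubated 1 h in the dark with Disc3(5) solution (20 µM). Baseline read every 1 min for 5 min ([…]/em 645 nm). Peptide at various concentrations or melittin control then added; read every 1 min for 15 min.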

E. coli ATCC 8739 [4] = test: Salts and serum sensitivity; type: cell-based; conditions: for MIC, NH4+: E. coli ATCC 8739, 6 μM NH4Cl; for MIC, Zn2+: E. coli ATCC 8739, 8 mM ZnCl2; for MBC, Serum 10% / MIC, Serum 10%: E. coli ATCC 8739, 10% FBS
[5] = tested on: Wax Moth Larvae (Galleria mellonella); test: In vivo toxicity in larvae; conditions: uninfected larvae, 4 × MIC of peptide 7, five-day observation
Summary of the method: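 Uninfected Galleria mellonella larvae (250 ± 20 mg), ten per group, given test compound at 4 × MIC; PBS as vehicle-only group. Kept at 24 °C and survival scored every 24 h for five days.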

[6] = E. coli ATCC 8739, 2.5 mM CaCl2

CO/N=C(\C(=O)N[C@@H]1C(=O)N2C(C(=O)O)=C(COC(C)=O)CS[C@H]12)c1csc(N)n1 [Cefotaxime]
fold increase in MIC (E. coli ATCC 8739 [1]; twenty passages (twenty days)): 32 fold
MIC (E. coli ATCC 8739 [1]): 1 µM (≈ 0.455 µg/mL)

CNC(C)C1CCC(N)C(OC2C(N)CC(N)C(OC3OCC(C)(O)C(NC)C3O)C2O)O1 (stereo not drawn) [Gentamicin]
fold increase in MIC (E. coli ATCC 8739 [1]; twenty passages (twenty days)): 32 fold
MIC (E. coli ATCC 8739 [1]): 2 µM (≈ 0.955 µg/mL)

CC[C@H](C)[C@H](NC(=O)CN)C(=O)NCC(=O)N[C@@H](C)C(=O)N[C@H](C(=O)N[C@@H](CC(C)C)C(=O)N[C@@H](CCCCN)C(=O)N[C@H](C(=O)N[C@@H](CC(C)C)C(=O)N[C@H](C(=O)N[C@H](C(=O)NCC(=O)N[C@@H](CC(C)C)C(=O)N1CCC[C@H]1C(=O)N[C@@H](C)C(=O)N[C@@H](CC(C)C)C(=O)N[C@H](C(=O)N[C@@H](CO)C(=O)N[C@@H](Cc1c[nH]c2ccccc12)C(=O)N[C@H](C(=O)N[C@@H](CCCCN)C(=O)N[C@@H](CCCNC(=N)N)C(=O)N[C@@H](CCCCN)C(=O)N[C@@H](CCCNC(=N)N)C(=O)N[C@@H](CCC(N)=O)C(=O)N[C@@H](CCC(N)=O)C(N)=O)[C@@H](C)CC)[C@@H](C)CC)[C@@H](C)O)[C@@H](C)O)C(C)C)C(C)C [Melittin]
fold increase of MIC and MBC values (E. coli ATCC 8739 [2]; E. coli ATCC 8739, 0.25 mg/mL trypsin): 32 fold
MIC, 80 °C (E. coli ATCC 8739 [2]): 2 µM (≈ 5.69 µg/mL)
MBC, Control (E. coli ATCC 8739 [2]): 2 µM (≈ 5.69 µg/mL)
MIC, Control (E. coli ATCC 8739 [2]): 2 µM (≈ 5.69 µg/mL)
concentration at which LPS-binding affinity peaked (LPS-binding assay): 16 µM
concentration at maximum Disc3(5) fluorescence (E. coli ATCC 8739 [3]): 2 µM
incubation time to maximum Disc3(5) fluorescence (E. coli ATCC 8739 [3]): 3 min

CCn1cc(C(=O)O)c(=O)c2cc(F)c(N3CCNCC3)cc21 [Norfloxacin]
fold increase in MIC (E. coli ATCC 8739 [1]; twenty passages (twenty days)): 512 fold
MIC (E. coli ATCC 8739 [1]): 0.25 µM (≈ 0.0798 µg/mL)

C[C@H](NC(=O)[C@H](Cc1c[nH]c2ccccc12)NC(=O)CNC(=O)[C@H](CCCNC(=N)N)NC(=O)[C@H](Cc1c[nH]c2ccccc12)NC(=O)[C@H](Cc1c[nH]c2ccccc12)NC(=O)[C@H](CO)NC(=O)[C@H](CO)NC(=O)[C@H](Cc1c[nH]c2ccccc12)NC(=O)CN)C(=O)N[C@@H](CCCCN)C(=O)N[C@@H](Cc1c[nH]c2ccccc12)C(=O)N[C@@H](C)C(=O)N[C@@H](CO)C(=O)N[C@@H](CCCCN)C(=O)NCC(=O)N[C@@H](Cc1c[nH]c2ccccc12)C(=O)NCC(=O)N[C@@H](CCCCN)C(N)=O [Peptide 6, [Trp^2,5,6,9,12,17]-des-(Asp20-Cys37)-E2P] (H-GWSSWWRGWAKWASKGWGK-NH2)
MIC, NH4+ (E. coli ATCC 8739 [4]): 4 µM
MBC, Mg2+ (E. coli ATCC 8739 [4]; E. coli ATCC 8739, 1 mM MgCl2): 32 µM
MIC, Mg2+ (E. coli ATCC 8739 [4]; E. coli ATCC 8739, 1 mM MgCl2): 32 µM
MIC, Zn2+ (E. coli ATCC 8739 [4]): 4 µM
MBC, Serum 10% (E. coli ATCC 8739 [4]): 4 µM
MIC, Serum 10% (E. coli ATCC 8739 [4]): 4 µM
MBC, Serum 20% (E. coli ATCC 8739 [4]; E. coli ATCC 8739, 20% FBS): 8 µM
MIC, Serum 20% (E. coli ATCC 8739 [4]; E. coli ATCC 8739, 20% FBS): 8 µM

CC[C@H](C)[C@H](NC(=O)[C@H](CO)NC(=O)[C@H](CO)NC(=O)[C@H](Cc1ccccc1)NC(=O)CN)C(=O)N[C@@H](Cc1ccccc1)C(=O)N[C@@H](CCCCNC(=N)N)C(=O)NCC(=O)N[C@H](C(=O)N[C@@H](C)C(=O)N[C@@H](CCCCNC(=N)N)C(=O)N[C@@H](Cc1ccccc1)C(=O)N[C@@H](C)C(=O)N[C@@H](CO)C(=O)N[C@@H](CCCCNC(=N)N)C(=O)NCC(=O)N[C@@H](CC(C)C)C(=O)NCC(=O)N[C@@H](CCCCNC(=N)N)C(N)=O)C(C)C [Peptide 7, [hArg^7,11,15,19]-des-(Asp20-Cys37)-E2P] (H-GFSSIF[hArg]GVA[hArg]FAS[hArg]GLG[hArg]-NH2)
MIC, Fe3+ (E. coli ATCC 8739 [4]; E. coli ATCC 8739, 4 μM FeCl3): 2 µM
MIC, NH4+ (E. coli ATCC 8739 [4]): 2 µM
MIC, K+ (E. coli ATCC 8739 [4]; E. coli ATCC 8739, 0.5 mM KCl): 2 µM
MIC, Mg2+ (E. coli ATCC 8739 [4]; E. coli ATCC 8739, 1 mM MgCl2): 8 µM
MBC, Ca2+ (E. coli ATCC 8739 [4]; [6]): 64 µM
MIC, Ca2+ (E. coli ATCC 8739 [4]; [6]): 64 µM
MIC, Zn2+ (E. coli ATCC 8739 [4]): 4 µM
MBC, Serum 10% (E. coli ATCC 8739 [4]): 4 µM
MIC, Serum 10% (E. coli ATCC 8739 [4]): 4 µM
MIC, 80 °C (E. coli ATCC 8739 [2]): 2 µM (≈ 4.19 µg/mL)
MBC, Control (E. coli ATCC 8739 [2]): 2 µM (≈ 4.19 µg/mL)
MIC, Control (E. coli ATCC 8739 [2]): 2 µM (≈ 4.19 µg/mL)
effect on survival of larvae (toxicity) [5]: did not affect the survival of the larvae

CO[C@H]1/C=C/O[C@@]2(C)Oc3c(C)c(O)c4c(O)c(c(/C=N/N5CCN(C)CC5)c(O)c4c3C2=O)NC(=O)/C(C)=C\C=C\[C@H](C)[C@H](O)[C@@H](C)[C@@H](O)[C@@H](C)[C@H](OC(C)=O)[C@@H]1C [Rifampicin]
fold increase in MIC (E. coli ATCC 8739 [1]; within five passages): 512 fold
MIC (E. coli ATCC 8739 [1]): 8 µM (≈ 6.58 µg/mL)
